Experimental data taken from ChEMBL document CHEMBL1155794, “Novel N1-substituted 1,3-dihydro-2H-benzimidazol-2-ones as potent non-nucleoside reverse transcriptase inhibitors” (Bioorg Med Chem, 2008).

What was measured:
[1] = Selectivity index, ratio of CC50 for human MT4 cells to EC50 for HIV1 3B; format: toxicity, cell-based; conditions: read-out: Ratio CC50/EC50
[2] = Cytotoxicity against human MT4 cells; format: cell-based
How it was run: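 MT-4 cell viability measured after exposure to compound dilutions; CC50 taken as concentration lowering viability by 50%.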

[3] = biological target: Human immunodeficiency virus type 1 reverse transcriptase (Human immunodeficiency virus 1, UniProt Q72547); test: Inhibition of HIV1 reverse transcriptase RNA-dependent DNA polymerase activity assessed as incorporation of radioactive dTTP into poly(rA)/oligo(DT)
[4] = test system: Human immunodeficiency virus 1; test: Antiviral activity against HIV1 3B in human MT4 cells assessed as virus-induced cytopathogenicity after 5 days; format: functional, organism-based; conditions: Human immunodeficiency virus 1, 3B, MT4, 120 h
How it was run: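 MT-4 cells infected and treated with serial dilutions, incubated at 37 °C for 5 days; viable cell count determined; EC50 = concentration reducing virus-induced cytopathicity by 50%.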

## Cc1cc(C)cc(Cn2c(=O)[nH]c3ccc(Cl)cc32)c1
[1]
  selectivity ratio: 281

## Cc1cc(C)cc(S(=O)(=O)n2c(=O)[nH]c3ccc(Cl)cc32)c1
[1]
  selectivity ratio: 17800

## O=c1[nH]c2ccc(Cl)cc2n1Cc1c(F)cccc1F
[1]
  selectivity ratio: > 1890
[2]
  CC50: > 424000 nM

## Cc1cc(C)cc(Cn2c(=O)[nH]c3ccc(C(F)(F)F)cc32)c1
[1]
  selectivity ratio: 88
[3]
  IC50: 280 nM
[4]
  EC50: 425 nM
[2]
  CC50: 37400 nM

## Cc1cc(C)cc(S(=O)(=O)n2c(=O)[nH]c3ccc(C)cc32)c1
[1]
  selectivity ratio: > 48900
[3]
  IC50: 100 nM
[4]
  EC50: 6.3 nM
[2]
  CC50: > 308000 nM

## Fc1cc(F)cc(Cn2c(=S)[nH]c3ccc(Cl)cc32)c1
[1]
  selectivity ratio: 2
[3]
  IC50: 160 nM
[4]
  EC50: > 737 nM
[2]
  CC50: 1200 nM

## Cc1ccc2[nH]c(=O)n(S(=O)(=O)c3c(F)cccc3F)c2c1
[1]
  selectivity ratio: 11
[3]
  IC50: 1300 nM
[4]
  EC50: 195 nM
[2]
  CC50: 2220 nM

## O=c1[nH]c2ccc(C(F)(F)F)cc2n1Cc1c(F)cccc1F
[1]
  selectivity ratio: > 77
[3]
  IC50: 17 nM
[4]
  EC50: 5500 nM
[2]
  CC50: > 424000 nM

## O=c1[nH]c2cc(F)c(Cl)cc2n1Cc1cc(F)cc(F)c1
[3]
  IC50: 3 nM
[4]
  EC50: > 33900 nM
[2]
  CC50: > 400000 nM

## CC(=O)n1c(=O)n(Cc2cc(F)cc(F)c2)c2cc(Cl)ccc21
[1]
  selectivity ratio: 24
[3]
  IC50: 38500 nM
[4]
  EC50: 1660 nM
[2]
  CC50: 40400 nM

## Cc1cc(C)cc(Cn2c(=O)[nH]c3ccc(C)cc32)c1
[1]
  selectivity ratio: 11
[3]
  IC50: 76900 nM
[4]
  EC50: 75 nM
[2]
  CC50: 856 nM

## Cc1ccc2[nH]c(=O)n(Cc3cc(F)cc(F)c3)c2c1
[1]
  selectivity ratio: < 1
[3]
  IC50: > 400000 nM
[4]
  EC50: > 73000 nM
[2]
  CC50: 73000 nM

## Cc1ccc2[nH]c(=O)n(S(=O)(=O)c3cc(F)cc(F)c3)c2c1
[1]
  selectivity ratio: 360
[3]
  IC50: 200 nM
[4]
  EC50: 65 nM
[2]
  CC50: 23400 nM

## CC(=O)n1c(=O)n(Cc2cc(C)cc(C)c2)c2cc(Cl)ccc21
[1]
  selectivity ratio: 614
[3]
  IC50: > 100000 nM
[4]
  EC50: 11.7 nM
[2]
  CC50: 7180 nM

## O=c1[nH]c2ccc(Cl)cc2n1Cc1cc(F)cc(F)c1
[1]
  selectivity ratio: > 1470
[3]
  IC50: 100 nM
[4]
  EC50: 289 nM
[2]
  CC50: > 424000 nM

## Fc1cccc(F)c1Cn1c(=S)[nH]c2ccc(Cl)cc21
[1]
  selectivity ratio: 8
[4]
  EC50: 740 nM
[2]
  CC50: 5950 nM

## Cc1cc(C)cc(Cn2c(=S)[nH]c3ccc(Cl)cc32)c1
[1]
  selectivity ratio: 4
[3]
  IC50: 46 nM
[4]
  EC50: 76 nM
[2]
  CC50: 305 nM

## O=c1[nH]c2ccc(Cl)cc2n1S(=O)(=O)c1c(F)cccc1F
[1]
  selectivity ratio: 124
[3]
  IC50: 30000 nM
[4]
  EC50: 1570 nM
[2]
  CC50: 194000 nM

## Cc1cc(C)cc(S(=O)(=O)n2c(=O)[nH]c3cc(F)c(Cl)cc32)c1
[1]
  selectivity ratio: 310
[3]
  IC50: 158 nM
[4]
  EC50: 450 nM
[2]
  CC50: 140000 nM

## CC(=O)n1c(=O)n(Cc2c(F)cccc2F)c2cc(Cl)ccc21
[1]
  selectivity ratio: 190
[3]
  IC50: > 100000 nM
[4]
  EC50: 534 nM
[2]
  CC50: 102000 nM

## O=c1[nH]c2cc(F)c(Cl)cc2n1Cc1c(F)cccc1F
[1]
  selectivity ratio: 9
[3]
  IC50: 140 nM
[4]
  EC50: 29000 nM
[2]
  CC50: 267000 nM

## Cc1cc(C)cc(Cn2c(=O)[nH]c3cc(F)c(Cl)cc32)c1
[1]
  selectivity ratio: > 438
[3]
  IC50: > 100000 nM
[4]
  EC50: 938 nM
[2]
  CC50: > 410000 nM

## O=c1[nH]c2ccc(Cl)cc2n1S(=O)(=O)c1cc(F)cc(F)c1
[1]
  selectivity ratio: 2930
[3]
  IC50: 100 nM
[4]
  EC50: 69 nM
[2]
  CC50: 202000 nM

## Cc1ccc2[nH]c(=O)n(Cc3c(F)cccc3F)c2c1
[1]
  selectivity ratio: 13
[3]
  IC50: > 100000 nM
[4]
  EC50: 18600 nM
[2]
  CC50: 236000 nM

## O=C1Nc2ccc(Cl)cc2[C@@](C#CC2CC2)(C(F)(F)F)O1 [EFAVIRENZ]
[2]
  CC50: > 6000 nM

## Cc1ccnc2c1NC(=O)c1cccnc1N2C1CC1 [NEVIRAPINE]
[2]
  CC50: > 15000 nM
